From ChEMBL document CHEMBL4627284, “Pyrimethamine conjugated histone deacetylase inhibitors: Design, synthesis and evidence for triple negative breast cancer selective cytotoxicity” (Bioorg Med Chem, 2020)
Calls of active or inactive are those of the source. No cut-off for these calls is given here.

Columns and labels:
A549 = assay: cells; type: functional, cell-based; conditions: Homo sapiens, A549, 72 h
[1] = molecular target: Signal transducer and activator of transcription 3 (Homo sapiens) (UniProt P40763); assay: Inhibition of STAT3 in human MDA-MB-231 cells assessed as slight downregulation of Bcl-2 expression at 5 to 25 uM after 24 hrs by western blot analysis; type: cell-based
Summary of the method: (§1)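 MDA-MB-231 cells, 1*10⁶ per well, were grown in DMEM for 24 h, serum-starved for 24 h, then treated for 24 h from DMSO solutions (final DMSO 0.1%; DMSO control). Cells were lysed in RIPA with protease and phosphatase inhibitors and protein equalized by BCA. 20-40 µg was run on 4-20% gels and transferred to PVDF, which was blocked in 5% BSA. Primary antibodies were applied overnight and secondary for 1 h, and band intensities were quantified by infrared imaging.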

MCF7 = assay: cells; type: functional, cell-based; conditions: Homo sapiens, MCF7, 72 h
Histone deacetylase 1 [2] = molecular target: T1, Histone deacetylase 1 (Homo sapiens, UniProt Q13547); assay: Inhibition of human recombinant HDAC1 using fluorogenic HDAC substrate preincubated for 30 mins followed by substrate addition and measured after 15 mins by fluorogenic assay
Histone deacetylase 1 [3] = molecular target: T1, Histone deacetylase 1; assay: Inhibition of HDAC1 in human MDA-MB-231 cells assessed as accumulation of acetylated H4 at 12.5 to 50 uM by western blot analysis; type: cell-based
Summary of the method: (§2)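 MDA-MB-231 cells were grown in DMEM for 24 h, serum-starved for 24 h, then treated for 4 h (DMSO control). Lysates were made in RIPA with protease and phosphatase inhibitors and normalized by BCA. 20-40 µg was run on 4-20% gels and transferred to PVDF, which was blocked in 5% BSA. Membranes were probed overnight for acetyl-α-tubulin or acetyl-H4, then with secondary for 1 h, and bands were quantified by infrared imaging.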

MDA-MB-231 [4] = assay: Cell cycle arrest in human MDA-MB-231 cells assessed as accumulation of cells at S phase at 25 uM incubated for 48 hrs RNase/PI staining based flow cytometry assay (reference value: 11.5 %); type: functional
Summary of the method: (§3)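 MDA-MB-231 cells, 5*10⁶ per 10 cm plate, were grown in DMEM for 24 h and then dosed for 48 h from DMSO stocks (final DMSO 0.1%; DMSO as control). Cells were trypsinized, washed twice in cold PBS and fixed in 70% ethanol overnight at -20°C. They were treated with 200 ug/mL RNase for 30 min, stained with 50 ug/mL PI at RT for 30 min, and DNA content was read by flow cytometry.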

MDA-MB-231 [5] = assay: Cell cycle arrest in human MDA-MB-231 cells assessed as accumulation of cells at G2 phase at 12.5 uM incubated for 48 hrs RNase/PI staining based flow cytometry assay (reference value: 17.4 %); type: functional
Summary of the method: as §3

MDA-MB-231 [6] = assay: cells; type: functional, cell-based; conditions: Homo sapiens, MDA-MB-231, 72 h
[7] = molecular target: T2, Protein deacetylase HDAC6 (Homo sapiens) (UniProt Q9UBN7); assay: Inhibition of HDAC6 in human MDA-MB-231 cells assessed as accumulation of acetylated tubulin at 12.5 to 50 uM by western blot analysis; type: cell-based
T2 sequence (whole entry): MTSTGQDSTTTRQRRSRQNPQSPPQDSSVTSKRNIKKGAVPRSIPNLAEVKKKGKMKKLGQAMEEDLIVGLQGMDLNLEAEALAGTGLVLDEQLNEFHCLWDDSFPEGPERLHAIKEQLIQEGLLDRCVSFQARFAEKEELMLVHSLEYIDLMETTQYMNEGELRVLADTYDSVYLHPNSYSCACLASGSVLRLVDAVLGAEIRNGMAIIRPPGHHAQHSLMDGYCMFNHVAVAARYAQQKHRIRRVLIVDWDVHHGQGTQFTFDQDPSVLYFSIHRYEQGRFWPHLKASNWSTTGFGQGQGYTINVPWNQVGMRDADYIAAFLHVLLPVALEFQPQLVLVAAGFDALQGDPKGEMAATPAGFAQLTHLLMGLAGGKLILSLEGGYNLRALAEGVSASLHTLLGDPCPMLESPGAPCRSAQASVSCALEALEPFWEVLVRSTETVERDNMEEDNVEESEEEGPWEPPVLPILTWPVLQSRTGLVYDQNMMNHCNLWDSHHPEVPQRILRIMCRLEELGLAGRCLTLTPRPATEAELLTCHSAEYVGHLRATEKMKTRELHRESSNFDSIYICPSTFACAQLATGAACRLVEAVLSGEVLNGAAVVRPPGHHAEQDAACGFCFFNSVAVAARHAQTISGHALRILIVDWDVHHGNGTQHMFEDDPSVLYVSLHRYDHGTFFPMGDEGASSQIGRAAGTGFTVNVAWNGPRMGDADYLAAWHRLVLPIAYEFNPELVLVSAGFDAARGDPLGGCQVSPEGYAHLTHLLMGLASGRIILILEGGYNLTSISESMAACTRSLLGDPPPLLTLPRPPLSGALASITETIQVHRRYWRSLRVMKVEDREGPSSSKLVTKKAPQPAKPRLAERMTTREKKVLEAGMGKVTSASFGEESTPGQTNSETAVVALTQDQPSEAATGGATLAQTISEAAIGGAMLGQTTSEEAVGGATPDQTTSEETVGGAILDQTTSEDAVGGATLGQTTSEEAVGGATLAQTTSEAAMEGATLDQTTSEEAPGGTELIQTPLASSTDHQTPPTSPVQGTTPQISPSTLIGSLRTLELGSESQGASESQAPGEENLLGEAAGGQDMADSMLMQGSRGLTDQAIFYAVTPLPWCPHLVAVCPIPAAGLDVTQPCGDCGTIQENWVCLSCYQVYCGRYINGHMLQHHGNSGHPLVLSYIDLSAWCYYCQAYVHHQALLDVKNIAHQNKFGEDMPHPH
Summary of the method: as §2

MDA-MB-231 [8] = assay: Cell cycle arrest in human MDA-MB-231 cells assessed as accumulation of cells at S phase at 12.5 uM incubated for 48 hrs RNase/PI staining based flow cytometry assay (reference value: […] %); type: functional
Summary of the method: as §3

MDA-MB-231 [9] = assay: Cell cycle arrest in human MDA-MB-231 cells assessed as accumulation of cells at G1 phase at 25 uM incubated for 48 hrs RNase/PI staining based flow cytometry assay (reference value: 64.3 %); type: functional
Summary of the method: as §3

[10] = molecular target: T3, Protein deacetylase HDAC6 (Homo sapiens, UniProt Q9UBN7); assay: Inhibition of human recombinant HDAC6 using fluorogenic HDAC substrate 3 preincubated for 30 mins followed by substrate addition and measured after 15 mins by fluorogenic assay
T3 sequence (Q9UBN7 whole entry): T2 sequence (whole entry)

[11] = molecular target: Signal transducer and activator of transcription 3 (Homo sapiens) (UniProt P40763); assay: Inhibition of STAT3 in human MDA-MB-231 cells assessed as effect on pSTAT3 expression at 5 to 25 uM after 24 hrs by western blot analysis; type: cell-based
Summary of the method: as §1

[12] = molecular target: Signal transducer and activator of transcription 3 (Homo sapiens) (UniProt P40763); assay: Inhibition of STAT3 in human MDA-MB-231 cells assessed as upregulation of p-p38 expression after 24 hrs by western blot analysis; type: cell-based
Summary of the method: as §1

[13] = molecular target: Signal transducer and activator of transcription 3 (Homo sapiens) (UniProt P40763); assay: Inhibition of STAT3 in human MDA-MB-231 cells assessed as downregulation of Bcl-xL expression after 24 hrs by western blot analysis; type: cell-based
Summary of the method: as §1

[14] = molecular target: Signal transducer and activator of transcription 3 (Homo sapiens) (UniProt P40763); assay: Inhibition of STAT3 in human MDA-MB-231 cells assessed as downregulation of cyclinD1 expression at 2.5 to 5 uM after 24 hrs by western blot analysis; type: cell-based
Summary of the method: as §1

MDA-MB-231 [15] = assay: Cell cycle arrest in human MDA-MB-231 cells assessed as accumulation of cells at G2 phase at 12.5 uM incubated for 48 hrs by flow cytometry (reference value: […] %)
MDA-MB-231 [16] = assay: Cell cycle arrest in human MDA-MB-231 cells assessed as accumulation of cells at G2 phase at 25 uM incubated for 48 hrs RNase/PI staining based flow cytometry assay (reference value: 17.4 %); type: functional
Summary of the method: as §3

Vero = assay: cells; conditions: Chlorocebus sabaeus, 72 h
MDA-MB-231 [17] = assay: Cell cycle arrest in human MDA-MB-231 cells assessed as accumulation of cells at G2 phase at 15 uM incubated for 48 hrs RNase/PI staining based flow cytometry assay; type: functional
Summary of the method: as §3

Histone deacetylase 8 = molecular target: T4, Histone deacetylase 8 (Homo sapiens, UniProt Q9BY41); assay: Inhibition of human recombinant HDAC8 using fluorogenic HDAC substrate class 2A preincubated for 30 mins followed by substrate addition and measured after 15 mins by fluorogenic assay
T4 sequence (Q9BY41 whole entry): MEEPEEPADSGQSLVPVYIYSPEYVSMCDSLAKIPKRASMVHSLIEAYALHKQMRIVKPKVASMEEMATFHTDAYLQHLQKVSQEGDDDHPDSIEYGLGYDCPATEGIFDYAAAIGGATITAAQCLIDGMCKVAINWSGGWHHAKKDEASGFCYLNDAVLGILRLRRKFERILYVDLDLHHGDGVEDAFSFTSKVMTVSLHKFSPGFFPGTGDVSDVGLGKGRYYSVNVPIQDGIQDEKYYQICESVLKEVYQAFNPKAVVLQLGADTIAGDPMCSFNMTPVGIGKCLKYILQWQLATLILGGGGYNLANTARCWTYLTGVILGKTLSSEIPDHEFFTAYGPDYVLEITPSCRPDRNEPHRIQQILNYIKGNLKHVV

[18] = molecular target: Signal transducer and activator of transcription 3 (Homo sapiens) (UniProt P40763); assay: Inhibition of STAT3 in human MDA-MB-231 cells assessed as downregulation of cyclinD1 expression at 100 to 200 uM after 24 hrs by western blot analysis; type: cell-based
Summary of the method: as §1

[19] = molecular target: Signal transducer and activator of transcription 3 (Homo sapiens) (UniProt P40763); assay: Inhibition of STAT3 in human MDA-MB-231 cells assessed as effect on pSTAT3 expression at 50 to 100 uM after 24 hrs by western blot analysis; type: cell-based
Summary of the method: as §1

[20] = molecular target: Signal transducer and activator of transcription 3 (Homo sapiens) (UniProt P40763); assay: Inhibition of STAT3 in human MDA-MB-231 cells assessed as upregulation of Bcl-xLexpression after 24 hrs by western blot analysis; type: cell-based
Summary of the method: as §1

[21] = molecular target: T2, Protein deacetylase HDAC6 (Homo sapiens); assay: Inhibition of HDAC6 in human MDA-MB-231 cells assessed as accumulation of acetylated tubulin at 50 to 100 uM by western blot analysis; type: cell-based
Summary of the method: as §2

Histone deacetylase 1 [22] = molecular target: T1, Histone deacetylase 1; assay: Inhibition of HDAC1 in human MDA-MB-231 cells assessed as accumulation of acetylated H4 at 50 to 100 uM by western blot analysis; type: cell-based
Summary of the method: as §2

Sequence of Signal transducer and activator of transcription 3 (Homo sapiens) (P40763 whole entry): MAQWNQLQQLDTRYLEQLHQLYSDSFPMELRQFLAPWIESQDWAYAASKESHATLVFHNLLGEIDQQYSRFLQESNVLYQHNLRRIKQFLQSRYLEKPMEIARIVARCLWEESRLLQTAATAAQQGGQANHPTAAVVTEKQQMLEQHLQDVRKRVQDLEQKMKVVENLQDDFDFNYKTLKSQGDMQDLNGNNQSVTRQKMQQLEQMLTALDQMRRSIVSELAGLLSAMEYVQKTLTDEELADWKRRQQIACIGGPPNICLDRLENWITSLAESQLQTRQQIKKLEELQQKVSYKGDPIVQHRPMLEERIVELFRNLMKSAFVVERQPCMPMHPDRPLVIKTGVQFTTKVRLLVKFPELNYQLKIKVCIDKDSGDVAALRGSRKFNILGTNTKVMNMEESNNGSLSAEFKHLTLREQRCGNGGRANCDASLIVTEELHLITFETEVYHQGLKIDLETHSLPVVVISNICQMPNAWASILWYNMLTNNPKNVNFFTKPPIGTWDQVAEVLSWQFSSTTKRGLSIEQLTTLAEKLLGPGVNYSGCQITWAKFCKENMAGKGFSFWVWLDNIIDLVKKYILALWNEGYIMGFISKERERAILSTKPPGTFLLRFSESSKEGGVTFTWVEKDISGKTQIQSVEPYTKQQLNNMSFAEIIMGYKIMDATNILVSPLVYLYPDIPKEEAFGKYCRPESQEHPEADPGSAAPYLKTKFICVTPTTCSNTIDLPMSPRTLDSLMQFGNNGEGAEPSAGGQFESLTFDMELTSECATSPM
T1 sequence (Q13547 whole entry): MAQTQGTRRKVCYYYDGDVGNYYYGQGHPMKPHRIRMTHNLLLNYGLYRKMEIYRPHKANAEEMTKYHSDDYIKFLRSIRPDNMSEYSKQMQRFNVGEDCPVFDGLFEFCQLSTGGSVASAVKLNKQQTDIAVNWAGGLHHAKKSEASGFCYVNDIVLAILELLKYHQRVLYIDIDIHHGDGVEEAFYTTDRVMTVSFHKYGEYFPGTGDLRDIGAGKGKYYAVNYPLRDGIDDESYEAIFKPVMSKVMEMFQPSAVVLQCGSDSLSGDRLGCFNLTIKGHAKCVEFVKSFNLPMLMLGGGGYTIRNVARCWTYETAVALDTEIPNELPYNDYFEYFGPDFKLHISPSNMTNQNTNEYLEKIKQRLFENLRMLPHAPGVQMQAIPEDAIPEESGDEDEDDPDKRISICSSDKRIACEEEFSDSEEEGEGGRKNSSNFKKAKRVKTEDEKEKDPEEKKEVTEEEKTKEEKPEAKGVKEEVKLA

IC50 (A549) [µM]	IC50 (MCF7) [µM]	IC50 (Histone deacetylase 1 [2]) [µM]	IC50 (MDA-MB-231 [6]) [µM]	IC50 [10] [µM]	inhibition [12]	SMILES	IC50 (Vero) [µM]	further results
88.5	83.3	0.21	21.4	0.021	Dose-dependent effect	CCc1nc(N)nc(N)c1-c1ccc(-c2cn(CCCCCCCC(=O)NO)nn2)cc1	–	inhibition [1]: Active; inhibition (Histone deacetylase 1 [3]): Active; Activity (MDA-MB-231 [4]): 1.63%; Activity (MDA-MB-231 [5]): 66.8%; inhibition [7]: Active; Activity (MDA-MB-231 [8]): 5.17%; Activity (MDA-MB-231 [9]): 22.1%; inhibition [11]: inactive; inhibition [13]: Dose-dependent effect; inhibition [14]: Active; Activity (MDA-MB-231 [15]): 24%; Activity (MDA-MB-231 [16]): 70.6%
65.5	57.3	0.045	12.2	0.017	–	CCc1nc(N)nc(N)c1-c1ccc(-c2cn(CCCCCCC(=O)NO)nn2)cc1	40.2	Activity (MDA-MB-231 [17]): Active; IC50 (Histone deacetylase 8): 0.78 µM
10	9.3	3.7	5.43	0.073	–	CCc1nc(N)nc(N)c1-c1ccc(-c2ccc(/C=C/C(=O)NO)cc2)cc1	6.9	–
–	453	–	238	–	Dose-dependent effect	CCc1nc(N)nc(N)c1-c1ccc(Cl)cc1 [PYRIMETHAMINE]	–	inhibition [18]: Active; inhibition [19]: inactive; inhibition [20]: Active; inhibition [21]: inactive; inhibition (Histone deacetylase 1 [22]): inactive
